This is a sample that favours compounds with a hit; in the whole collection about 2.4% have one here.
SUMO1-SIM PPI = modulators of human SUMO1-mediated protein-protein interactions; 360,000 compounds, 0.33% hits; inhibition, % at 20 µM; SUMO1 binding to a labelled peptide, TR-FRET, 1 h; P63165; in the data active = inhibition above about 37%
Target sequence (P63165 whole entry, looked up): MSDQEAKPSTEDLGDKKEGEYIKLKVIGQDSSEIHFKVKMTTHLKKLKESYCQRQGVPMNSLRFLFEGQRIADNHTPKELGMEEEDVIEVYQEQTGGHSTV
STEP inh = inhibitors of human striatal-enriched phosphatase STEP | P54829 | recombinant STEP, OMFP fluorogenic substrate, fluorescence | inhibition, % at 20 µM | 360,000 compounds, 0.25% hits;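 active = inhibition at 20 µM, scaled per plate between control wells, above about 37%, limit read from the data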;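 note: 0% = DMSO with enzyme and substrate and 100% = substrate only without enzyme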
Target sequence (P54829 whole entry, looked up): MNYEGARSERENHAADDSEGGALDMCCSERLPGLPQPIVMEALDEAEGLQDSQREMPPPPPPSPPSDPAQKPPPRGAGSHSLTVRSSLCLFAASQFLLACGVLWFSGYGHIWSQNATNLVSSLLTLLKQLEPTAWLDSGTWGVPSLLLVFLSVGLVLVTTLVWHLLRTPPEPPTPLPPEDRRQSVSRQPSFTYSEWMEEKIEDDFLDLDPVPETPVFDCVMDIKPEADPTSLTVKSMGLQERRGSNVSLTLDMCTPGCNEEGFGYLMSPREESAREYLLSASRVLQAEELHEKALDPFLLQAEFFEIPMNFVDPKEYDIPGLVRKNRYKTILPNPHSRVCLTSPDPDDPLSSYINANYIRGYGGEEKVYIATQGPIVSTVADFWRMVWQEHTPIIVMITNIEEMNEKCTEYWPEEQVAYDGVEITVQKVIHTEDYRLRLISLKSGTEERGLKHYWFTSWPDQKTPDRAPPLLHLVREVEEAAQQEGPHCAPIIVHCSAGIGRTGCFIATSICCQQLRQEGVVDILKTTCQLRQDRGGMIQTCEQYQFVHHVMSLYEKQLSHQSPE
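Test system: STEP tyrosine phosphatase / Reagent: OMFP at 25 µM / Doses: 20 µM, 1% DMSO / Read-out: percent inhibition scaled to no-enzyme and uninhibited-enzyme controls, plate-pattern corrected / Detection: FITC-channel fluorescence of OMFP product / Medium: Bis-Tris buffer pH 6.0, 2.5 mM DTT, 0.005% Tween 20 / Schedule: 20 min at room temperature, dark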
NadD inh = inhibitors of Staphylococcus aureus NadD | AID 602399 | purified NadD enzyme, colorimetric absorbance read-out | inhibition, % at 20 µM | 360,000 compounds, 0.78% hits; in the data active = inhibition above about 26%
LMPTP inh = blocks human LMPTP phosphatase; recombinant LMPTP-A, OMFP fluorogenic substrate, fluorescence intensity; 360,000 compounds, 0.22% hits; AID 651560; P24666; inhibition, % at 20 µM;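 active = compounds that cut the enzyme signal by at least half of the control window in the single-dose screen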;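 note: plate controls were DMSO wells with enzyme plus substrate for no effect and substrate without enzyme for full effect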
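Material: LMPTP-A; amount: 0.625 nM enzyme; doses: single 20 µM dose; times: reaction 50 min, room temperature, dark; technique: fluorescence intensity of OMFP turnover product; benchmarks: no-enzyme and uninhibited controls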
DNMT1 inh = blocks human DNA methyltransferase DNMT1; 360,000 compounds, 0.83% hits; inhibition (reported as % activation of signal), % at 10 µM; DNMT1 molecular beacon, Hinp1I cleavage, fluorescence; P26358; in the data active = inhibition above about 50%
Scp-1 inhibitor = inhibitors of human Scp-1 phosphatase | Q9GZU7 | Recombinant Scp1, phosphopeptide, malachite green phosphate absorbance | inhibition, % at 20 µM | 340,000 compounds, 0.88% hits;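 active = inhibition above about 50% at 20 µM, limit read from the data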;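 note: plate controls were DMSO wells with enzyme for no effect and wells lacking enzyme for full effect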
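Incubation: 45 min enzyme reaction at room temperature / System: truncated SCP-1 phosphatase (76-261aa) / Reagent: Phospho 17-mer peptide substrate / Buffer or medium: Acidic Tris acetate buffer with magnesium and detergent / Signal: absorbance at 630 nm / Doses: one concentration, 20 µM, with 1.0% DMSO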
STEP conf = STEP (human) phosphatase inhibition, single concentration confirmation; recombinant STEP, OMFP fluorogenic substrate, fluorescence; inhibition, % at 20 µM; 520 compounds, 32% hits; AID 623866; shares compounds with STEP inh; call rule not given here;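 note: 0% = enzyme with substrate plus DMSO and 100% = substrate without enzyme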
* marks the source's active call; other numbers are inactive results; · = not tested or not shown.

SMILES | SUMO1-SIM PPI | STEP inh | NadD inh | LMPTP inh | DNMT1 inh | Scp-1 inhibitor | STEP conf
CCOC(=O)N1CCC(N(CCN(C)C)C(=S)Nc2ccc(Oc3ccccc3)cc2)CC1 | 1 | 92* | -7 | -2 | 0 | 5 | 61*
CC(C)[C@H](NC(=O)N1CC(=O)Nc2ccccc21)C(=O)Nc1nccs1 | 5 | 92* | -7 | 0 | 2 | -6 | 0
Cc1ccc(S(=O)(=O)NCC(=O)N2CCN(c3ccc(F)cc3)CC2)cc1 | -2 | 40* | 1 | -2 | 1 | -4 | -3
Cc1cc(C)n2[nH]c(=O)c(N=Nc3ccc(S(N)(=O)=O)cc3)c2n1 | -33 | 2 | -2 | 6 | 1 | 11 | ·
CCOC(=O)c1ccccc1N/C=C1\CCCCC1=O | -13 | 58* | -2 | -1 | 3 | -11 | 1
CCN1CCN(C(=S)c2ccc([N+](=O)[O-])cc2)CC1 | -20 | 62* | -1 | -1 | 3 | 1 | 24
CCSc1nnc(NC(=O)C(C)C)s1 | 0 | -3 | -7 | -1 | -2 | 0 | ·
OCCN1CCN(C(=S)c2ccc(Cl)cc2)CC1 | -1 | 70* | 1 | 1 | 1 | 1 | 13
N/C(=N\OC(=O)c1cccc2ccccc12)c1cccc([N+](=O)[O-])c1 | -7 | 62* | -7 | 10 | 43 | 49 | 24*
CCCCN(CC)Cc1ccc(CNC(=S)Nc2c(C)cc(C)cc2C)o1 | 2 | 85* | -5 | -1 | -1 | -13 | 45*
COc1ccc(C(=O)Oc2ccc3ccc(=O)oc3c2)cc1 | -5 | 74* | -1 | 37 | 4 | 9 | -8
CC(=O)NC12CC3CC(C1)CC(C(=O)OCC(=O)NC(=O)c1cccn1C)(C3)C2 | -3 | -2 | 3 | -2 | -5 | 2 | ·
CCCn1cc(S(=O)(=O)c2ccc(Cl)cc2)c(=O)c2cc(OC)ccc21 | 5 | 3 | -1 | 1 | -2 | -9 | ·
CCCNC(=O)C1(C)CCCN(Cc2cccs2)C1 (stereo unspecified) | 1 | 2 | 1 | -2 | 0 | · | ·
O=C1CC(N2CCOCC2)C(=O)N1c1ccc(Cl)cc1 (stereo unspecified) | 26 | -1 | 2 | -1 | 0 | -9 | ·
COc1cc(/C=C2/C(=O)NN(c3cccc(C)c3)C2=O)cc([N+](=O)[O-])c1O | 10 | 51* | 5 | 43 | 58* | 40 | 45*
C/C(=N\Nc1ccccn1)c1ccc(S(=O)(=O)NCc2ccco2)cc1 | -1 | 3 | -5 | 0 | -5 | -2 | ·
CCOCCCNC(=S)NC1CC2CCC(C1)N2Cc1ccccc1 (stereo unspecified) | 2 | 55* | -8 | 1 | 0 | -3 | 25
CC(/C=C/c1ccc2c(c1)OCO2)=N\NC(=O)C(O)c1ccccc1 (stereo unspecified) | -14 | -1 | -10 | 0 | 1 | -13 | ·
CCN(CC)C(=S)SCC(=O)Nc1nc(-c2ccccc2)c(-c2ccccc2)o1 | 4 | -1 | 8 | 4 | 2 | -13 | ·
Cc1cccc(OCc2nnc(SCC(=O)Nc3sc(C)c(C)c3C#N)n2C)c1 | 3 | -1 | 12 | -1 | 0 | -1 | ·
Cc1cccc(C(=O)N2N=C(c3ccc(NS(C)(=O)=O)cc3)CC2c2cccs2)c1 (stereo unspecified) | -13 | -3 | -7 | 2 | -4 | -10 | ·
COC(=O)c1ccc(NC(=O)COc2ccc(S(=O)(=O)NC(C)(C)C)cc2)cc1 | 1 | 0 | 1 | -1 | 1 | -9 | ·
O=C1NC(=Nc2cccnc2)S/C1=C\c1cccc(F)c1 | -14 | 57* | -2 | -1 | -1 | 10 | 6
COc1ccc(OC)c(CNC(=O)C2CCCN(S(=O)(=O)N3CCC(C)CC3)C2)c1 (stereo unspecified) | 7 | -2 | -1 | 1 | 1 | -9 | ·
SMILES | SUMO1-SIM PPI | STEP inh | NadD inh | LMPTP inh | DNMT1 inh | Scp-1 inhibitor | STEP conf
COc1cc(C)c(NC(=S)Nc2cccc(Cl)c2C)cc1OC | -2 | 48* | 2 | -1 | 3 | -2 | 3
Cc1ccc2[nH]c(=O)c(CN(Cc3ccc4c(c3)OCO4)Cc3nnnn3Cc3ccco3)cc2c1 | 21 | -1 | 16 | 7 | 9 | 1 | ·
Cn1c(C(=O)NCc2cccs2)cc2c(=O)n(C)c3ccccc3c21 | -11 | 0 | -2 | 0 | 4 | -4 | ·
O=C(Nc1nc2nccc(-c3ccccc3)n2n1)c1ccc(F)cc1 | 4 | 52* | 1 | 1 | 28 | -3 | -1
Cc1cc(C)nc(NNC(=O)NC2CCCCC2)n1 | 3 | -3 | -5 | -1 | -1 | -7 | ·
CCCCn1c(N)c(N(CC(C)C)C(=O)C2CCN(C(=O)c3ccc(Cl)cc3)CC2)c(=O)[nH]c1=O | 3 | -2 | 3 | 0 | -1 | 9 | ·
Cc1nnc2sc(-c3ccc(N(C)C)cc3)nn2c1=O | -36 | 7 | 0 | 2 | 1 | 8 | ·
COc1cccc2c(SCC(=O)N/N=C/c3ccc(O)c(O)c3)cc(C)nc12 | 10 | 6 | 17 | 38 | 8 | -4 | ·
CCCc1cc(C(=O)N2CCCC(C(=O)c3cccc4ccccc34)C2)n(C)n1 (stereo unspecified) | -5 | 49* | -2 | 1 | -1 | -3 | 1
CCOC(=O)COc1cc2c(C(=O)OCC)c(C)oc2cc1Br | -1 | 1 | -3 | 1 | 2 | -7 | ·
COc1ccc(C2C(C(C)=O)=C(O)C(=O)N2c2nccs2)cc1OC (stereo unspecified) | -9 | -2 | 2 | -1 | 1 | -1 | ·
Cc1ccc(-n2ncc3c(=O)[nH]c(SCC(=O)N4CCCC4)nc32)cc1C | 5 | -1 | 3 | -5 | 1 | -3 | ·
CCCc1nn2c(=O)cc(CSCC(=O)Nc3ccccc3)nc2s1 | -4 | -1 | 4 | 0 | 1 | -7 | ·
O=C(Nc1ccc(C(=O)N2CCCCC2)cc1)c1cccs1 | -17 | 68* | -6 | 2 | 7 | -7 | 4
CCN(C(=O)c1c(-c2ccccc2Cl)noc1C)C1CCCCC1 | 19 | -3 | -8 | -1 | 1 | -5 | ·
CCOC(=O)N1CCC(N(CCN(C)C)C(=S)Nc2ccccc2OCC)CC1 | -3 | 45* | -3 | -5 | 0 | 9 | 22
O=C(CCC(=O)NCCCc1ccccc1)NCCCc1ccccc1 | 0 | 119* | -3 | -2 | -1 | -3 | 15
O=C(COC(=O)c1ccc([N+](=O)[O-])s1)Nc1ccccc1 | 22 | 1 | -5 | -2 | -1 | -10 | ·

Compound activity: PubChem, Sanford-Burnham Center for Chemical Genomics
